Experiment [1] concerns Saccharomyces cerevisiae. The experiment is described as follows: DNA damaging activity against RS 188N (RAD+) yeast assessed as drug level required to produce 12 mm zone of inhibition. It counts as functional. The gist of the method: (§1)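 Agar well-diffusion test on yeast: sample placed in 100 μl wells and growth-inhibition zones measured. Potency given as IC12 in μg/ml, the concentration giving a 12 mm inhibition zone. rad 52 strain RS 322 YK lacks the recombination pathway for double-strand-break repair. RS 188 N is the repair-proficient RAD+ counterpart.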

In experiment [2] the test system is Vero. The experiment in a line: Cytotoxicity against african green monkey Vero cells. The class given is cell-based. As to conditions: Chlorocebus sabaeus. Put shortly: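 Vero cells exposed to compound for 72 h; viability read by XTT staining; IC50 given in μg/ml.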
The subject of experiment [3] is Saccharomyces cerevisiae. The experiment in a line: DNA damaging activity against DNA repair-deficient RS 322YK (rad 52Y) yeast assessed as drug level required to produce 12 mm zone of inhibition. The class given is functional. The gist of the method:
as §1

Converted amounts (≈) assume the structure as drawn.

Regarding `CC(O)c1cc2c(o1)C(=O)c1ccccc1C2=O` (stereo not given), the figures for the IC12 in experiment [1] and in experiment [3] were 180 µg/mL and 14 µg/mL, respectively. Half-maximal inhibition in experiment [2] (IC50) required 0.41 µg/mL (≈ 1.69 µM).

`C=C(C)[C@@H]1OC2=C(C(=O)c3c(ccc(OC)c3OC)C2=O)[C@@H]1O`: the results for the IC12 in experiment [1] and in experiment [3] were greater than 1000 µg/mL and 47 µg/mL, respectively. In experiment [2], this compound showed an IC50 of 3.7 µg/mL (≈ 11.7 µM).

In the case of `CC(O)c1cc2c(o1)C(=O)c1cccc(O)c1C2=O` (stereo not given), the figures for the IC12 in experiment [1] and in experiment [3] were 10 µg/mL and 3 µg/mL, respectively. In experiment [2], this compound came in with an IC50 of 0.21 µg/mL (≈ 0.813 µM).

As for `C=C(C)[C@H]1CC2=C(O1)C(=O)c1cccc(OC)c1C2=O`, the IC12 came to 280 µg/mL in experiment [1] and 48 µg/mL in experiment [3]. In addition, in experiment [2], inhibition was half-maximal at 4.3 µg/mL (≈ 15.9 µM) (IC50).

Consider `CC[C@@]1(O)C(=O)OCc2c1cc1n(c2=O)Cc2cc3ccccc3nc2-1` [CAMPTOTHECIN], for which the IC12 turned out to be 110 µg/mL in experiment [1] and 0.6 µg/mL in experiment [3]. Further, the IC50 in experiment [2] worked out at 0.054 µg/mL (≈ 0.155 µM).

Consider `C=C(C)[C@H]1CC2=C(O1)C(=O)c1ccc(OC)c(OC)c1C2=O`, for which the IC12 in experiment [1] was determined as 120 µg/mL; in experiment [3], 33 µg/mL. In addition, the IC50 in experiment [2] was determined as 4.7 µg/mL (≈ 15.7 µM).

Consider `C=C(C)C1CC2=C(O1)C(=O)c1cccc(O)c1C2=O` (stereo not given), for which the IC12 in experiment [1] was 140 µg/mL; in experiment [3] it was 80 µg/mL.

Source of the values: ChEMBL document CHEMBL1147367, “Bioactive furanonaphthoquinones from Crescentia cujete” (J Nat Prod, 1993).
